Assay results: ChEMBL document CHEMBL1125307, “Novel 1,2,4-oxadiazoles and 1,2,4-thiadiazoles as dual 5-lipoxygenase and cyclooxygenase inhibitors” (J Med Chem, 1992)
Activity calls are given as the source filed them. The rule behind the calls is not given here.

How the values were obtained:
[1] = test system: Rattus norvegicus; assay: Compound was evaluated for th antiinflammatory activity administering through oral route by taking the inhibitory dose of induced edema in the mycobacterium foot-pad edema test; type: functional
[2] = target: T1, Cyclooxygenase (Rattus norvegicus, UniProt P35355+Q63921); assay: Evaluated in vitro for its inhibitory activity against Prostaglandin G/H synthase; type: protein assay
T1 sequence (P35355 whole entry): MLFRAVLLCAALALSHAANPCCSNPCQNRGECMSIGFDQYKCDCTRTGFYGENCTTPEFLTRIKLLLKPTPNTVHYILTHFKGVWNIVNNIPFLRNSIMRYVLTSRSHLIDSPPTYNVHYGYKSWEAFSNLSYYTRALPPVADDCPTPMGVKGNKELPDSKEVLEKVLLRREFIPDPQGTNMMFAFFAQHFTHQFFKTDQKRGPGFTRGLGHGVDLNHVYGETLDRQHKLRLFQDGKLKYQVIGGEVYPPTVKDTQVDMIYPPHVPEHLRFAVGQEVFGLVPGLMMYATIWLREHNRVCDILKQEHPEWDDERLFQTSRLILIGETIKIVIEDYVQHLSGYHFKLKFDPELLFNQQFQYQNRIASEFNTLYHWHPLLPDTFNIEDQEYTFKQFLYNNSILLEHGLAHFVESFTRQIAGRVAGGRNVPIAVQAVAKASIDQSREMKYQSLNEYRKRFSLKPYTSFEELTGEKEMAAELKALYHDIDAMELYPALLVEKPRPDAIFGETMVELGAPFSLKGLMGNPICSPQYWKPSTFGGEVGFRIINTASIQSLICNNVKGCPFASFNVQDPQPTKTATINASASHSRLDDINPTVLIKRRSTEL
T1 sequence (Q63921 whole entry): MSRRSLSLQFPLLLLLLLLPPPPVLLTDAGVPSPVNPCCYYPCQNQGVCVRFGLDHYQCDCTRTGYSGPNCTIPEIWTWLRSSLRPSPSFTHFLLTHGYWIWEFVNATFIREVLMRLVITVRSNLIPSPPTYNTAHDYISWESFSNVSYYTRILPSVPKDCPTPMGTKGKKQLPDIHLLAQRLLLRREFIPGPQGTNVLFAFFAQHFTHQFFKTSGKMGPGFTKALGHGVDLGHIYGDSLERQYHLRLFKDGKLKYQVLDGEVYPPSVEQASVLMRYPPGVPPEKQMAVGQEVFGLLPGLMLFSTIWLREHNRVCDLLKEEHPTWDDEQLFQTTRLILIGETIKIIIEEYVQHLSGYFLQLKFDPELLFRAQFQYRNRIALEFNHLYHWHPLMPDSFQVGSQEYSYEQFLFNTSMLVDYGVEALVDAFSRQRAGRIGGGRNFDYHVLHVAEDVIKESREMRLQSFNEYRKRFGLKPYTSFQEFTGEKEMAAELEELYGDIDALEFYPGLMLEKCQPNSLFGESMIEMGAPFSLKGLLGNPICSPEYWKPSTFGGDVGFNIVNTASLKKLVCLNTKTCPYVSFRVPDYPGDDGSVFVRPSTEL

[3] = test system: Rattus norvegicus; assay: Compound was evaluated for the antiinflammatory activity by taking the percentage inhibition of edema in the carrageenan foot-pad edema test at the dose of 30 mg/kg; type: functional
Outline: (§1)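 Male Wistar rats dosed orally (0.5% HPMC/0.2% Tween 80 or Labrafils, 10 mL/kg) 1 h before subplantar injection of 0.10 mL 1% carrageenan into right hind paw under light anesthesia. Paw volume by mercury plethysmography at challenge and 5 h later; percent inhibition ± SEM versus vehicle group. Doses 10.0 and 30.0 mg/kg po, 7-14 rats per dose.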

[4] = target: T2, Polyunsaturated fatty acid 5-lipoxygenase (Rattus norvegicus, UniProt P12527); assay: Inhibitory activity against 5-Lipoxygenase
T2 sequence (P12527 whole entry): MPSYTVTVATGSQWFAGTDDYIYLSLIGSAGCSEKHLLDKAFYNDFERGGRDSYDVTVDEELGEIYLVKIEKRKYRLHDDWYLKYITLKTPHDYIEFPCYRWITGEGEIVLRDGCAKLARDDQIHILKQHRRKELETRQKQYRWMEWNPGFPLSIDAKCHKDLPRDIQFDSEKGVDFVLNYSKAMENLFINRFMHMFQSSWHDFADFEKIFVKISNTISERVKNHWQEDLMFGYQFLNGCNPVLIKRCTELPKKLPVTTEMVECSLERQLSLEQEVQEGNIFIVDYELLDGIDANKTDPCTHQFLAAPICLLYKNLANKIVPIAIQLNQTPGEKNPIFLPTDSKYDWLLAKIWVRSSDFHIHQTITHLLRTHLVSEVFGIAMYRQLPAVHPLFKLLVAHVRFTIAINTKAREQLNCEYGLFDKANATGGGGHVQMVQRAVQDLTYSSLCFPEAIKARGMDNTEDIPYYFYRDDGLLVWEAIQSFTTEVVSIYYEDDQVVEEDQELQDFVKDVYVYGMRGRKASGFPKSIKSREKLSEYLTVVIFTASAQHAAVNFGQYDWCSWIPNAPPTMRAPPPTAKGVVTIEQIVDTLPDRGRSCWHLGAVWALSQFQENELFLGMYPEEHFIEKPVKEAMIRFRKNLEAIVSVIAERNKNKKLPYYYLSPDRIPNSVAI
Outline: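 Rat basophilic leukemia RBL-1 cells were grown in suspension in MEM with 12% FBS, washed, and resuspended at 2×10^6 cells/mL in PBS pH 7.4 with 1.0 mM calcium. Compound in DMSO was preincubated 10 min at room temperature, then 5 μM A23187 was added for 7 min at 37 °C. LTB₄ in the supernatant was measured by RIA at 0.10–10.0 μM. IC50 was determined by linear regression.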

[5] = test system: Rattus norvegicus; assay: Compound was evaluated for the antiinflammatory activity by taking the percentage inhibition of edema in the carrageenan foot-pad edema test at the dose of 10 mg/kg; type: functional; outline: as §1
[6] = species: Rattus norvegicus; assay: Ratio of IC50 against 5-LO and COX
Outline: (§2)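 In ionophore-stimulated RBL-1 cells (2×10^6/mL, PBS with 1.0 mM Ca, 10 min compound preincubation at room temperature, 5 μM A23187 for 7 min at 37 °C), supernatant LTB₄ (5-LO) and PGF₂α (CO) were each quantified by RIA over 0.10–10.0 μM. IC50s came from linear regression, and the ratio is the 5-LO IC50 over the CO IC50.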

[7] = test system: Rattus norvegicus; assay: Evaluated for the percent rats with ulcers at the dose of 200 mg/kg (number of animals used per group in the experiment are 10 ); type: functional
Outline: (§3)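 Male outbred Wistar rats (100-250 g) fasted 24 h, given compound orally in 0.5% HPMC (2 mL/kg), then denied food and water 6 more h. Killed with CO2; stomachs opened along greater curvature and scored for ulcers. Percent of rats with ulcers per dose; up to 200 mg/kg po, 10 rats per dose.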

[8] = target: Cyclooxygenase (Rattus norvegicus) (UniProt P35355+Q63921); assay: Inhibitory activity against Prostaglandin G/H synthase at 10 uM; type: protein assay
Outline: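 Cyclooxygenase read-out in RBL-1 cells (2×10^6 cells/mL in PBS with 1.0 mM calcium): 10 min room-temperature preincubation with compound in DMSO, A23187 (5 μM) stimulation 7 min at 37 °C, ice stop. Supernatant PGF2α by radioimmunoassay; percent inhibition at a 10 μM screening concentration.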

[9] = target: T2, Polyunsaturated fatty acid 5-lipoxygenase; assay: Evaluated in vitro for its inhibitory activity against 5-lipoxygenase; N=Inactive, <50% inhibition at 10 uM concentration
Outline: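 RBL-1 cells grown in MEM + 12% FBS, washed in PBS pH 7.4, resuspended at 2×10^6 cells/mL in PBS with 1.0 mM calcium. Preincubated 10 min at room temperature with compound in DMSO, then stimulated with A23187 (5 μM) 7 min at 37 °C; stopped on ice. Supernatant LTB4 by radioimmunoassay.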

[10] = test system: Rattus norvegicus; assay: Evaluated for the antiinflammatory activity by measuring the percentage inhibition of edema in the carrageenan foot-pad edema test at the dose of 30 mg/kg; type: functional; outline: as §1
[11] = species: Rattus norvegicus; assay: Ratio of IC50 against 5-LO to that of CO enzyme.; outline: as §2
[12] = test system: Rattus norvegicus; assay: Evaluated for the antiinflammatory activity by measuring the dose (po) which inhibited Mycobacterium induced foot-pad edema in rats; type: functional
[13] = test system: Rattus norvegicus; assay: Evaluated for the antiinflammatory activity by measuring the percentage inhibition of edema in the carrageenan foot-pad edema test at the dose of 10 mg/kg; type: functional; outline: as §1
[14] = test system: Rattus norvegicus; assay: Compound was evaluated for the percent rats with ulcers at the dose of 30 mg/kg (number of animals used per group in the experiment are 10 ); type: functional; outline: as §3
[15] = target: T2, Polyunsaturated fatty acid 5-lipoxygenase; assay: Evaluated in vitro for its inhibitory activity against 5-lipoxygenase
[16] = test system: Rattus norvegicus; assay: Compound was evaluated for the percent rats with ulcers at the dose of 36 mg/kg (number of animals used per group in the experiment are 10 ); type: functional; outline: as §3
[17] = test system: Rattus norvegicus; assay: Compound was evaluated for the antiinflammatory activity by taking the percentage inhibition of edema in the carrageenan foot-pad edema test at the dose of 30 mg/kg; N=Inactive, <25% inhibition; type: functional, organism-based; parameters: dose 30 mg/kg; outline: as §1

Compound: CC(C)(C)c1cc(-c2nnc(S)s2)cc(C(C)(C)C)c1O.C[N+](C)(C)CC[O-]
- ID40 [1]: 7.7 mg/kg
- IC50 [2]: 800 nM
- inhibition in vivo at 30 mg/kg [3]: 47.9%
- IC50 [4]: 2800 nM
- inhibition in vivo at 10 mg/kg [5]: 49.9%
- Ratio [6]: 3.5
- Activity [7]: 0%

Compound: CN(C)c1noc(-c2cc(C(C)(C)C)c(O)c(C(C)(C)C)c2)n1
- inhibition [8]: 88%
- IC50 [9]: Inactive

Compound: CC(C)(C)c1cc(C2CCOC2=O)cc(C(C)(C)C)c1O (stereo unspecified)
- inhibition in vivo at 30 mg/kg [10]: 28.4%
- Ratio [11]: 17
- IC50 [2]: 150 nM
- ID40 [12]: 3.7 mg/kg
- inhibition in vivo at 10 mg/kg [13]: 16.6%
- Activity [14]: 30%
- IC50 [15]: 2500 nM

Compound: CCO/C=N/c1noc(-c2cc(C(C)(C)C)c(O)c(C(C)(C)C)c2)n1
- IC50 [2]: 7200 nM
- inhibition in vivo at 30 mg/kg [3]: 37.3%
- IC50 [4]: 1500 nM
- inhibition in vivo at 10 mg/kg [5]: 21%
- Ratio [6]: 0.21

Compound: CNCc1noc(-c2cc(C(C)(C)C)c(O)c(C(C)(C)C)c2)n1
- inhibition [8]: 78%
- IC50 [9]: Inactive

Compound: Cc1ccc(Cl)c(Nc2ccccc2C(=O)[O-])c1Cl.O.[Na+] [MECLOFENAMATE SODIUM]
- inhibition in vivo at 30 mg/kg [10]: 40.8%
- ID40 [12]: 0.4 mg/kg
- inhibition in vivo at 10 mg/kg [13]: 34.4%
- Activity [16]: 50%

Compound: CC(C)(C)c1cc(-c2nc(CCl)no2)cc(C(C)(C)C)c1O
- IC50 [2]: 100 nM
- IC50 [4]: 780 nM
- inhibition [17]: inactive
- Ratio [6]: 7.8
